The text below walks through data of PubChem BioAssay AID1656 (Sanford-Burnham Center for Chemical Genomics, 2009).

The whole screen tested about 240,000 compounds, of which about 950 (0.4%) were called active.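 Rule for the calls: active = lipid droplet intensity inhibited by at least 50%, with more than 500 cells counted; inconclusive = wells with under 300 cells, treated as cytotoxic; inactive = the rest.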 The sample as a whole holds a higher share of actives than the screen did.

The term inhibition denotes the relative decrease from the control value, in per cent.

A short description of this test: inhibitors of hepatocyte lipid droplet formation, primary screen, imaging, high-throughput imaging, BODIPY stain (AID 1656).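 For cell count: cells counted across two imaged fields per well.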 The conditions noted are these: AML12 mouse hepatocytes, oleate lipid droplets, at 6.5 µM; cell count: measured here: cell count, cytotoxicity flag; inhibition: stronger effect = higher value. Summed up: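 Assay system: AML12 hepatocytes (mouse) / Also added: 100 µM oleic acid challenge / Times: overnight treatment with compound plus oleate / Detection: high-content imaging of BODIPY-stained droplets and DAPI nuclei / Evaluation: % inhibition of lipid droplet signal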
Consider `CC(C)CCn1c(=O)c2c(nc3n2CCCN3Cc2ccccc2)n(C)c1=O`, for which the cell count came to 827 cells and the inhibition was -12.4% (inactive).

On to `Cc1ccc(NC(=O)c2cc(-c3ccccc3O)n[nH]2)cc1C`, for which the cell count was 660 cells and the inhibition is 31.5% (inactive).

On to `Cc1c(C(=O)NCC(c2ccco2)N2CCCC2)oc2ccc(Cl)cc12` (stereo not drawn), for which the cell count is 736 cells and the inhibition was 2.8% (inactive).

As for `CCCCN1C(=O)/C(=C2/C=CC=CN2C)SC1=S`, the cell count came to 765 cells and the inhibition was -17.5% (inactive).

With `CCc1ccc2nc(N(CCCN(C)C)C(=O)c3ccc4c(c3)OCCO4)sc2c1`, the cell count was 802 cells and the inhibition is 0% (inactive).

As to `Cc1cc(C(C)(C)C)n2nc(C)c(-c3ccccc3)c2n1`, the cell count came out at 401 cells and the inhibition is 2% (inactive).

Consider `CC(NC(=O)CNC(=O)Cc1cccc2ccccc12)c1ccc(S(N)(=O)=O)cc1` (stereo not drawn), for which the cell count is 734 cells and the inhibition was 13.3% (inactive).

Turning to `C/C(=N\NC(=O)COc1ccc(C)cc1[N+](=O)[O-])c1ccc2c(c1)OCCO2`, the cell count worked out at 706 cells and the inhibition is -6.5% (inactive).

Regarding `COC(=O)c1ccc(COc2ccc(/C=C/C(=O)c3ccc(OC)c(CSCC(=O)O)c3)cc2OC)cc1`, the cell count came out at 891 cells and the inhibition was -2% (inactive).

`COc1cc(/C=N/NC(=O)Nc2ccccc2)ccc1OCCOc1ccccc1C`: the cell count is 674 cells and the inhibition is 94.6% (active).

As for `Cc1ccc(NC(=O)CN2CCc3ccccc3C2)cc1`, the cell count worked out at 793 cells and the inhibition was 7.1% (inactive).

As for `C(=N/Nc1cc(N2CCOCC2)nc(N2CCOCC2)n1)/c1ccccc1`, the cell count worked out at 583 cells and the inhibition is 120% (active).

On to `COc1cccc(N2CCN(c3ccc4nnc(CCC(=O)N5CCN(C)CC5)n4n3)CC2)c1`, for which the cell count is 633 cells and the inhibition was -28.1% (inactive).

Consider `CNC[C@H](CC1CCCCC1)NC[C@H](NCCC1CCCC1)[C@H](C)O`, for which the cell count was determined as 688 cells and the inhibition is 1.2% (inactive).

On to `O=C(Cn1cnc2cc([N+](=O)[O-])ccc2c1=O)NC(=O)NCc1ccccc1`, for which the cell count came out at 618 cells and the inhibition is -1% (inactive).

`COc1cccc(OCC(O)CNC(=O)c2oc3c(C)c(C)ccc3c2C)c1` (stereo not drawn): the cell count was 871 cells and the inhibition is -0.2% (inactive).

Turning to `CCOC(=O)C1(Cc2ccccc2C)CCCN(C(=O)CCc2c(C)noc2C)C1` (stereo not drawn), the cell count stood at 656 cells and the inhibition was -27.4% (inactive).

With `CC1CC(C)CN(CCOc2cccc3ccccc23)C1` (stereo not drawn), the cell count came out at 797 cells and the inhibition was -2.9% (inactive).

As for `COc1ccc(CCNC(=O)CCc2cn(C)c3ccccc23)c(OC)c1`, the cell count stood at 811 cells and the inhibition was 15.9% (inactive).

In the case of `Cc1c(C=O)c2ccccc2n1CCOc1ccccc1`, the cell count is 839 cells and the inhibition is -1% (inactive).

With `Cc1ccc(/C=C2/SC(=S)N(CCC(=O)NCCCN3CCOCC3)C2=O)cc1`, the cell count is 794 cells and the inhibition is -18.3% (inactive).

As to `OC(c1nnc(-c2ccccc2)o1)c1cccs1` (stereo not drawn), the cell count amounted to 773 cells and the inhibition was 16.7% (inactive).

On to `COc1ccc(C)cc1Nc1n[n+](-c2ccccc2)c(-c2cccc(Cl)c2Cl)s1`, for which the cell count came out at 778 cells and the inhibition is -4.7% (inactive).

Take `CCOc1ccc(CCNC(=O)CSc2cc(=O)n(C)c3ccc(Cl)cc23)cc1OCC`: the cell count is 659 cells and the inhibition is 93.9% (active).

In the case of `CCN(CCCNC(=O)CSc1cc(=O)n(C)c2cc(Cl)ccc12)Cc1ccccc1`, the cell count was 704 cells and the inhibition is 18.8% (inactive).

As for `CCC(C(=O)NC1CCCCC1)N(C(=O)c1snc(C(N)=O)c1N)c1ccc(OC)cc1OC` (stereo not drawn), the cell count is 820 cells and the inhibition was -0.1% (inactive).

In the case of `O=C(Nc1ccc(F)cc1)c1ccc(S(=O)(=O)NCc2cccnc2)cc1`, the cell count was determined as 806 cells and the inhibition is -51.8% (inactive).

As to `CCOc1ccc(NC(=O)CCCCCN2C(=O)[C@@H]3Cc4ccccc4CN3C2=O)cc1`, the cell count was found to be 676 cells and the inhibition was 11.7% (inactive).

With `COc1ccc(N(Cc2cc3ccc(C)cc3[nH]c2=O)S(=O)(=O)c2ccccc2)cc1`, the cell count was 764 cells and the inhibition was -6.7% (inactive).

Consider `COc1ccc(CN(CC(=O)NC2CCCC2)C(=O)CCC(=O)Nc2cc(C)on2)cc1`, for which the cell count came to 702 cells and the inhibition is -31.7% (inactive).

As for `O=C(NCCCN1CCOCC1)c1cc(-c2ccccc2F)no1`, the cell count is 726 cells and the inhibition is 6.3% (inactive).

Regarding `CC(C)(C)NS(=O)(=O)c1ccc(NC(=O)C2CCCO2)cc1` (stereo not drawn), the cell count came out at 829 cells and the inhibition was 2.6% (inactive).

Regarding `O=C(NC(=S)Nc1ccccc1N1CCCCC1)c1ccc(F)cc1`, the cell count was determined as 720 cells and the inhibition was 8.8% (inactive).

For `CC(C)(C)NC(=O)Cn1cnc2cc([N+](=O)[O-])ccc2c1=O`, the cell count turned out to be 720 cells and the inhibition was 58.1% (active).

As to `COc1cccc(Cn2cc(/C=N/NC(=O)c3cc(O)cc(O)c3)c3ccccc32)c1`, the cell count amounted to 740 cells and the inhibition is -2.5% (inactive).

On to `CCOc1ccc(CCNC(=O)CCc2nnc3ccc(N4CCCC4)nn23)cc1OCC`, for which the cell count is 752 cells and the inhibition was 69.5% (active).

Turning to `N#C/C(=C\C1=C(N2CCOCC2)C(=C\c2ccccc2)/CC1)C(=O)Nc1ccccc1F`, the cell count was 430 cells and the inhibition is 56.4% (active).

Consider `CCOc1ccc(CCNC(=O)Nc2ccccc2)cc1OCC`, for which the cell count turned out to be 809 cells and the inhibition is 118% (active).

For `Cc1c2cnn(CC(=O)NCc3ccccn3)c(=O)c2c(C)n1Cc1ccc(Cl)cc1`, the cell count was 683 cells and the inhibition was -9.1% (inactive).

Consider `CC(=O)c1cccc(NC(=O)CN2C(=O)c3cccnc3Oc3ccc(Cl)cc32)c1`, for which the cell count was determined as 693 cells and the inhibition was -16.7% (inactive).

Turning to `O=C(c1ccccc1)N1N=C(c2ccccc2O)CC1c1ccc(Br)cc1` (stereo not drawn), the cell count came to 868 cells and the inhibition was 1.5% (inactive).

In the case of `CC1CCN(CCCn2c(SCC(=O)NC3CCCC3)nc3ccccc3c2=O)CC1`, the cell count turned out to be 704 cells and the inhibition was -17.3% (inactive).

Take `O=C(NCC(=O)N1CCN(c2ccccc2O)CC1)c1ccc2ccccc2c1`: the cell count worked out at 679 cells and the inhibition is -1.6% (inactive).

As for `Cc1cc(N2CCCC2)n2nc(C)c(-c3ccccc3)c2n1`, the cell count is 697 cells and the inhibition was 51.4% (active).

As for `COc1ccc(Oc2cn[nH]c2-c2ccc(OC)cc2O)cc1`, the cell count came out at 836 cells and the inhibition was -10.9% (inactive).

With `O=C(Nc1ccccc1C(=O)Nc1ccncc1)c1ccc([N+](=O)[O-])cc1`, the cell count turned out to be 805 cells and the inhibition was 10.9% (inactive).

In the case of `COc1ccc(/C=N/NC(=O)c2ccccc2)cc1OS(=O)(=O)c1ccccc1`, the cell count was 657 cells and the inhibition is -6% (inactive).

For `CCOCCCN(C)C1CCN(C(=O)c2oc3ccccc3c2NC(=O)COc2cccc(C)c2)CC1`, the cell count was determined as 640 cells and the inhibition is -24.8% (inactive).

As to `CCOc1ccc(CCNC(=O)C2=C(C)C(=O)OC23CCC(C)CC3)cc1OCC` (stereo not drawn), the cell count came to 788 cells and the inhibition is 17.6% (inactive).
